# Experimental data taken from PubChem BioAssay AID652250 (Vanderbilt Specialized Chemistry Center, 2013).
# Active and inactive are the calls of the source.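 Rule for the calls: active = compounds leaving under half of the peptide-driven platelet calcium rise; inactive = the rest.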
# Molecular target: Proteinase-activated receptor 4 (Homo sapiens) (UniProt Q96RI0)
# Experiment: inhibition of PAR4-AP calcium signal – cell-based, single concentration, washed platelets, Fluo4 calcium (AID 652250)
# Conditions: PAR4-AP calcium Fluo4 fluorescence; for % of max PAR4-AP calcium response: at 10 µM, active compounds read low
# Procedure, shortened: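 Material – Fluo4-AM-loaded washed human platelets · Also added – PAR4-activating peptide (PAR4-AP) agonist at 80 µM · Signal – fluorescence at 480/540 nm, 1 s intervals · Read-out – peak minus basal RFU as % of per-donor DMSO control · Benchmarks – PAR4-AP-stimulated DMSO control (100%) · Replicates – triplicate wells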
# Sequence of Proteinase-activated receptor 4 (Homo sapiens) (Q96RI0 whole entry, looked up): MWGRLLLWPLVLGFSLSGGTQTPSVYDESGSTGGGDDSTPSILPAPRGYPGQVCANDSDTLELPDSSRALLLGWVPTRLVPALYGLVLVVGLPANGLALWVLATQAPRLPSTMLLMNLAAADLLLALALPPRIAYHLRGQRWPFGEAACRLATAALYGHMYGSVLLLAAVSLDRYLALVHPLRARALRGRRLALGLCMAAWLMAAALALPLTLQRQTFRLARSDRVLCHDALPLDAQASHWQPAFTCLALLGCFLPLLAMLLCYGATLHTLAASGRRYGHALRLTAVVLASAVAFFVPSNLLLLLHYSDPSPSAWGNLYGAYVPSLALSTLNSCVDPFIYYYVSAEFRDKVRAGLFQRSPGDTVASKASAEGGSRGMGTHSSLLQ
IC50,% of max PAR4-AP calcium response,Compound
3.13 µM,–,COc1ccc(-c2cn(Cc3cccc(Cl)c3)c3ccccc23)cn1
–,inactive,OCCc1c(-c2ccccc2)n(Cc2ccccc2)c2ccccc12
–,inactive,Clc1ccc(-n2cc(-c3ccccc3)c3c(N4CCOCC4)ncnc32)cc1
–,inactive,CC(=O)n1cc(C2C(=O)NN=C2C)c2ccccc21 (centres undefined)
–,inactive,FC(F)(F)c1cccc(-n2cc(-c3ccccc3)c3c(NC4CCCC4)ncnc32)c1
–,inactive,Cc1cccc(-n2cc(-c3ccccc3)c3c(N4CCN(c5ccccc5)CC4)ncnc32)c1
–,inactive,CCc1nn(-c2ccccc2)c2nc(-c3cccc(OC)c3)c3cc(OC)c(OC)cc3c12
–,inactive,COc1ncc(-c2cn(Cc3ccccc3)c3ccccc23)cn1
–,inactive,CC(=O)n1cc(-c2ccncc2)c2ccccc21
–,inactive,Fc1ccc(OCCn2cc(C(=S)N3CCCCC3)c3ccccc32)cc1
–,inactive,Fc1cc(-c2cn(Cc3ccccc3)c3ccccc23)cc(F)n1
14.6 µM,–,COc1cccc(Cn2cc(-c3ccc(OC)nc3)c3ccccc32)c1
–,inactive,Cn1cnnc1SCC(=O)n1c2c(c3ccccc31)CCCC2
–,inactive,CC(C)Sc1ncnc2c1c(-c1ccccc1)cn2-c1cccc(F)c1
–,inactive,Fc1ccc(Cn2cc(C(=S)N3CCCC3)c3ccccc32)cc1
–,inactive,COc1ccc(-c2cn(Cc3cccc(-c4cccs4)c3)c3ccccc23)cn1
–,inactive,CCc1nn(-c2ccccc2)c2nc(-c3ccccc3OC)c3cc(OC)c(OC)cc3c12
–,inactive,COc1ccccc1OCCn1cc(C(=S)N2CCCC2)c2ccccc21
–,inactive,COc1ccc(NCC(O)Cn2c(C)c(C)c3ccccc32)cc1 (centres undefined)
–,inactive,Cc1ccc(-n2cc(-c3ccccc3)c3c(N4CCCC4)ncnc32)cc1Cl
–,inactive,O=C(Cn1cc(C(=O)C(F)(F)F)c2ccccc21)NC1CCCC1
–,inactive,CCN1CCN(c2ncnc3c2c(-c2ccccc2)cn3-c2ccc(Br)cc2)CC1
–,inactive,OCc1cn(Cc2ccccc2Cl)c2ccccc12

IC50,% of max PAR4-AP calcium response,Compound
–,inactive,COc1cccc(/C=N/NC(=O)c2ccn(Cc3ccc(Cl)cc3Cl)n2)c1OC
–,inactive,O=C(c1cn(CCOc2ccc3c(c2)OCO3)c2ccc(Br)cc12)C(F)(F)F
–,inactive,O=C(c1ccccc1F)n1c2c(c3ccccc31)CCCC2
–,inactive,COc1cc(Nc2ncnc3c2c(-c2ccccc2)cn3-c2ccccc2)cc(OC)c1OC
–,inactive,Fc1ccccc1Cn1cc(C(=S)N2CCOCC2)c2ccccc21
–,inactive,O=C(c1cn(CCOc2ccc(F)cc2)c2ccccc12)C(F)(F)F
–,inactive,Cn1cc(CC(=O)NCC2COc3ccccc3O2)c2ccccc21 (centres undefined)
–,inactive,Fc1cccc(Cn2cc(C(=S)N3CCCCC3)c3ccccc32)c1
–,inactive,Cc1c(C)n(CC(O)CNCCCO)c2ccccc12 (centres undefined)
–,inactive,O=C(CN1CCOCC1)n1c2c(c3ccccc31)CCCC2
–,inactive,CCN(CC)CC(O)Cn1c(C)c(-c2ccccc2)c2cc([N+](=O)[O-])ccc21 (centres undefined)
–,inactive,FC(F)(F)c1cccc(-n2cc(-c3ccccc3)c3c(NCCN4CCOCC4)ncnc32)c1
–,inactive,O=C(Cn1cc(C(=O)C(F)(F)F)c2cc(Br)ccc21)N1CCCCC1
–,inactive,O=C(c1ccccc1)n1cc(-c2nc3cc(Cl)ccc3o2)cn1
–,inactive,Fc1ccc(-c2cn(Cc3ccccc3)c3ccccc23)c(F)n1
–,inactive,Cc1c(C)n(CC(O)CNc2ccccc2)c2ccccc12 (centres undefined)
–,inactive,Clc1ccc(-n2cc(-c3ccccc3)c3c(NCc4ccc5c(c4)OCO5)ncnc32)cc1
–,inactive,CNc1ccccc1-n1ccc(-c2ccccc2)n1
–,inactive,O=C(Nc1cccc(Br)c1)c1ccn(C(=O)Nc2ccc(Cl)cc2)n1
–,inactive,COc1ccc(-c2cn(Cc3ccccc3)c3ccccc23)c(OC)n1
–,inactive,c1ccc(COc2ccc(-c3cn(Cc4ccccc4)c4ccccc34)cc2)cc1
–,inactive,S=C(c1cn(Cc2ccc(Cl)cc2)c2ccccc12)N1CCCC1
–,inactive,c1ccc(CN2CCN(c3ncnc4c3c(-c3ccccc3)cn4-c3ccccc3)CC2)cc1

IC50,% of max PAR4-AP calcium response,Compound
–,inactive,Cc1cn(CC(=O)c2ccccc2)c2ccccc12
–,inactive,O=C(N/N=C/c1c[nH]c2ccccc12)c1ccn(Cc2ccc(Cl)cc2)n1
–,inactive,Cc1ccc(-n2cc(-c3ccccc3)c3c(N4CC(C)OC(C)C4)ncnc32)cc1 (centres undefined)
–,inactive,OCc1cn(Cc2ccc(Cl)c(Cl)c2)c2ccccc12
–,inactive,Cn1cc(CC(=O)NCc2cccs2)c2ccccc21
–,inactive,COc1ccc(-n2cc(-c3ccccc3)c3c(NCCO)ncnc32)cc1
–,inactive,CCN(CC)c1ncnc2c1c(-c1ccccc1)cn2-c1ccc(C)c(Cl)c1
–,inactive,CCOc1ccc(NC(=O)Cn2cc(C(=O)C(F)(F)F)c3ccccc32)cc1
–,inactive,Cc1ccc(OCCn2cc(C(=S)N3CCOCC3)c3ccccc32)cc1
–,inactive,Cc1nc(-c2cnn(-c3ccccc3)c2)c2cc(C)oc2n1
–,inactive,COc1cc(NC(=O)c2ccc3c(c2)c(C)c(C)n3C)cc(OC)c1
–,inactive,Cc1cc(OCCn2cc(C(=S)N3CCOCC3)c3ccccc32)ccc1Cl
–,inactive,CC(C)Oc1ccc(-c2cn(Cc3ccccc3)c3ccccc23)cc1
10 µM,–,COc1ccc(-c2cn(Cc3ccccc3)c3ccccc23)cc1
–,inactive,NC(=O)C1CCN(c2ncnc3c2c(-c2ccccc2)cn3-c2ccc(Cl)cc2)CC1
–,inactive,O=c1c2ccccc2nc(/C=C/c2cn(Cc3ccccc3)c3ccccc23)n1CCCO
–,inactive,S=C(c1cn(Cc2ccccc2Cl)c2ccccc12)N1CCCC1
–,inactive,COc1ccc(-c2cn(Cc3cccc(-c4ccsc4)c3)c3ccccc23)cn1
–,inactive,Fc1ccc(CNc2ncnc3c2c(-c2ccccc2)cn3-c2ccc(F)cc2)cc1
–,inactive,Cc1c(C)n(CC(O)CNCc2ccccc2)c2ccccc12 (centres undefined)
–,inactive,O=C(c1ccn(C(=O)c2cccc(Cl)c2)n1)N1CCOCC1
–,inactive,COc1ccc(-n2nc(C(=O)NCCC3=CCCCC3)c3c4ccccc4n(C)c3c2=O)cc1Cl
–,inactive,Cn1cc(CC(=O)NCCCN2CCCC2=O)c2ccccc21
